From publication PMC12177174 (iScience, 2025)
Several values for one entry are separate records, joined by “and”; a condition that tells them apart may be missing. Equal entries are not always repeated. Where two headings read alike, the source gives them in different places.

Experiments:
Phase 1 Part 1 = type: in vivo, homo sapiens
How it was run: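 Healthy adults were randomized to one oral dose of test compound (7, 20 or 40 mg; 6 active, 2 placebo per cohort), with a sentinel pair per cohort. Participants stayed in the unit ≥72 h post-dose, with follow-up at 6 ± 1 day. Adverse events were graded by CTCAE, and relatedness was assessed by the investigator. Placebo participants were pooled across cohorts.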

Phase 1 Part 2 = type: in vivo, homo sapiens
How it was run: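 Healthy adults got test compound (5, 15 or 20 mg) or placebo once daily on day 1 and days 3–16. The first cohort had 6 active and 2 placebo; later cohorts had 8 active and 3 placebo, each starting with a 2:1 sentinel group. Participants were discharged day 19, with follow-up 6 ± 1 and 29 ± 2 days after the last dose. Events were graded by CTCAE, with investigator-assessed relatedness. Placebo was pooled.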

[1] = Pharmacokinetics Part 1, single oral dose, plasma and urine; type: in vivo, homo sapiens
How it was run: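 Healthy adults (men and women of non-child-bearing potential) got one oral dose of test compound (7, 20 or 40 mg; 6 per cohort) or placebo. Plasma was sampled pre-dose, at 15 and 30 min, and at 1–48 h (72 h at 40 mg only). Urine was collected over 0–72 h intervals. Analysis was LC-MS/MS after protein precipitation (plasma 1.00–6000 nmol/L). t½ = ln(2)/λz. Dose proportionality was assessed graphically and by power model.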

[2] = Pharmacokinetics Part 2, once daily oral dosing, plasma and urine; type: in vivo, homo sapiens
How it was run: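 Oral test compound or placebo was given once each morning at 5, 15 or 20 mg on day 1 and days 3–16. Plasma was sampled over 48 h after the day 1 dose and after the day 16 dose, with troughs pre-dose on days 4, 5, 6, 9 and 12. Urine was collected in intervals on days 1 and 16. Quantitation was by LC-MS/MS after protein precipitation.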

CTX-1 = assay: Serum bone turnover biomarker CTX-1; type: in vivo, homo sapiens
How it was run: (§1)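 Participants got test compound (5, 15 or 20 mg) or placebo once daily on day 1 and days 3–16. Serum was drawn at screening and pre-dose on days 1, 5, 7, 12 and 16, and on days 22 (±1) and 45 (±2), at the same time as baseline. CTX-1, P1NP and osteocalcin were measured by electrochemiluminescence immunoassay and BSAP by sandwich ELISA. Results are percent change from baseline versus pooled placebo.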

P1NP = assay: Serum bone turnover biomarker P1NP; type: in vivo, homo sapiens; details: 15 mg QD for 14 days
How it was run: as §1

osteocalcin = assay: Serum bone turnover biomarker osteocalcin; type: in vivo, homo sapiens
How it was run: as §1

BSAP = assay: Serum bone turnover biomarker BSAP; type: in vivo, homo sapiens
How it was run: as §1

AXIN2 mRNA [3] = assay: Target engagement: AXIN2 mRNA; type: in vivo, homo sapiens; details: skin
How it was run: (§2)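 Hair follicles (2 mm micropunch) and skin biopsies (4 mm) were taken from the lower back of the head on day −1 and on day 16, 8 ± 2 h after the last of 14 consecutive once-daily doses. AXIN2 mRNA was measured by qRT-PCR and normalized to the geometric mean of HPRT1, IPO8 and POLR2A. Fold change from baseline was calculated by 2^−ΔΔCt, versus 8 pooled placebo participants.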

AXIN2 mRNA [4] = assay: Target engagement: AXIN2 mRNA; type: in vivo, homo sapiens; details: hair follicle
How it was run: as §2

Wnt7a = assay: Serum high-throughput proteomics; type: in vivo, homo sapiens; details: study day 16, 5, 15, 20 mg
Wnt16 = assay: Serum high-throughput proteomics; type: in vivo, homo sapiens; details: study day 16
[5] = Human PK, dose-to-man and exposure predictions; details: 15 mg once daily
lung collagen deposition = details: cited from earlier work
[6] = test system: alveolar epithelial type II cells; details: cited from earlier work
[7] = cited from earlier work
bone mineral density = details: cited from earlier work
tumor = details: cited from earlier work
tumor cell proliferation = details: cited from earlier work
[8] = cited from earlier work; remark: listed apart in the source
Axin2 mRNA [9] = details: cited from earlier work
[10] = 20 patients, median 22 weeks treatment; cited from earlier work
skin fibrosis = details: cited from earlier work
heart repair = details: cited from earlier work
[11] = all dose levels, after 14 consecutive days of dosing

## Cc1cc(-c2nccc3c2ccn3CC(=O)Nc2ccc(-c3cnccn3)cn2)ccn1 [AZD5055]
Phase 1 Part 1; Part 1, 7 mg
  Participants with at least one TEAE: 2 (33.3%) n (%)
Phase 1 Part 1; Part 1, 20 mg
  Participants with a grade 2 TEAE of nsVT: One
  Participants with at least one TEAE: 1 (16.7%) n (%)
Phase 1 Part 1; Part 1, 40 mg
  Participants with at least one TEAE: 1 (16.7%) n (%)
Phase 1 Part 1; Part 1 SAD pooled, N=18
  Any TEAEs possibly related to the IMP (as assessed by investigator): 3 (16.7%) n (%)
Phase 1 Part 1; Part 1 SAD pooled, n=18
  Abdominal pain upper: 1 (5.6) n (%)
  Application site scab: 1 (5.6) n (%)
  Cardiac disorders: 1 (5.6) n (%)
  Coronavirus infection: 0 n (%)
  Cough: 0 n (%)
  Dermatitis contact: 0 n (%)
  Dizziness: 1 (5.6) n (%)
  Dysgeusia: 0 n (%)
  Epistaxis: 0 n (%)
  Erythema: 0 n (%)
  Folliculitis: 0 n (%)
  Gastrointestinal disorders: 1 (5.6) n (%)
  General disorders and administration site conditions: 2 (11.1) n (%)
  Headache: 0 n (%)
  Infections and infestations: 0 n (%)
  Injury, poisoning and procedural complications: 0 n (%)
  Limb injury: 0 n (%)
  Medical device site dermatitis: 1 (5.6) n (%)
  Nasal discomfort: 0 n (%)
  Nausea: 1 (5.6) n (%)
  Nervous system disorders: 1 (5.6) n (%)
  Participants with ≥1 TEAE: 4 (22.2%) n (%) and 4 (22.2) n (%)
  Participants with ≥1 TEAE leading to discontinuation of investigational product: 0 n (%)
  Participants with ≥1 TEAE of grade 1 severity: 4 (22.2) n (%)
  Participants with ≥1 TEAE of grade 2 severity: 0 n (%)
  Participants with ≥1 TEAE of grade 3 severity: 0 n (%)
  Participants with ≥1 TESAE: 0 n (%)
  Photophobia: 0 n (%)
  Post procedural erythema: 0 n (%)
  Post procedural inflammation: 0 n (%)
  Procedural pain: 0 n (%)
  Respiratory, thoracic and mediastinal disorders: 1 (5.6) n (%)
  Sensation of foreign body: 0 n (%)
  Skin abrasion: 0 n (%)
  Skin and subcutaneous tissue disorders: 0 n (%)
  Suture rupture: 0 n (%)
  Ventricular tachycardia: 1 (5.6) n (%)
  Vessel puncture site haematoma: 0 n (%)
  Vision blurred: 0 n (%)
  Vomiting: 1 (5.6) n (%)
  Wheezing: 1 (5.6) n (%)
Phase 1 Part 1; Parts 1 and 2
  Deaths, SAEs, AEs of CTCAE grade 3 or higher: No deaths, serious adverse events (SAEs) or AEs of CTCAE grade 3 or higher were reported
  Participants with a TEAE of nsVT during the study: Three
  clinical laboratory results, vital signs, physical examinations, ECGs, oxygen saturation: no clinically significant changes
Phase 1 Part 1; both study parts
  Overall safety and tolerability: safe and well tolerated
Phase 1 Part 2; Part 2, 5 mg QD, N=8
  Any TEAE leading to discontinuation of IMP: 2 n (%)
Phase 1 Part 2; Part 2, 15 mg QD, N=9
  Any TEAE leading to discontinuation of IMP: 1 n (%)
Phase 1 Part 2; Part 2 MAD pooled, N=26
  Any TEAE possibly related to the IMP (as assessed by investigator): 7 (26.9%) n (%)
Phase 1 Part 2; Part 2 MAD pooled, n=26
  Abdominal pain upper: 0 n (%)
  Application site scab: 0 n (%)
  Breath odor: 1 (3.8) n (%)
  Cardiac disorders: 2 (7.7) n (%)
  Coronavirus infection: 1 (3.8) n (%)
  Cough: 0 n (%)
  Dermatitis contact: 0 n (%)
  Dizziness: 0 n (%)
  Dysgeusia: 2 n (%) and 2 (7.7) n (%)
  Epistaxis: 1 (3.8) n (%)
  Erythema: 1 (3.8) n (%)
  Eye disorders: 2 (7.7) n (%)
  Folliculitis: 1 (3.8) n (%)
  Gastrointestinal disorders: 1 (3.8) n (%)
  General disorders and administration site conditions: 11 (42.3) n (%)
  Headache: 5 (19.2) n (%)
  Infections and infestations: 2 (7.7) n (%)
  Injury, poisoning and procedural complications: 5 (19.2) n (%)
  Limb injury: 1 (3.8) n (%)
  Medical device site dermatitis: 11 (42.3) n (%)
  Nasal discomfort: 1 (3.8) n (%)
  Nausea: 0 n (%)
  Nervous system disorders: 7 (26.9) n (%)
  Participants with ≥1 TEAE: 21 (80.8%) n (%) and 21 (80.8) n (%)
  Participants with ≥1 TEAE of grade 1 severity: 16 (61.5%) n (%) and 16 (61.5) n (%)
  Participants with ≥1 TEAE of grade 2 severity: 5 (19.2%) n (%) and 5 (19.2) n (%)
  Participants with ≥1 TEAE of grade 3 severity: 0 n (%)
  Participants with ≥1 TESAE: 0 n (%)
  Photophobia: 1 (3.8) n (%)
  Post procedural erythema: 1 (3.8) n (%)
  Post procedural inflammation: 1 (3.8) n (%)
  Procedural pain: 2 (7.7) n (%)
  Respiratory, thoracic and mediastinal disorders: 2 (7.7) n (%)
  Sensation of foreign body: 1 (3.8) n (%)
  Skin abrasion: 1 (3.8) n (%)
  Skin and subcutaneous tissue disorders: 1 (3.8) n (%)
  Suture rupture: 0 n (%)
  Ventricular tachycardia: 2 (7.7) n (%)
  Vessel puncture site haematoma: 0 n (%)
  Vision blurred: 1 (3.8) n (%)
  Vomiting: 0 n (%)
  Wheezing: 0 n (%)
[1]; after a single dose, across dose cohorts
  mean terminal elimination half-life: 10 to 11 h
[1]; oral, across dose cohorts
  median time to maximum plasma concentration (tmax): 1 to 1.5 h
[1]; single doses 7-40 mg
  Dose proportionality (power-model approach): behaves dose-proportionally
[2]; after 14 consecutive days of once daily treatment, 5-20 mg
  Dose proportionality of systemic exposure: increased in a dose-proportional manner
[2]; following repeated once daily dosing
  mean terminal half-life: 12 to 17 h
[2]; in vivo
  AZD5055 dose excreted unchanged in urine: Approximately 3%
  mean renal clearance: 0.2 to 0.3 L/h
[2]; once daily dosing
  Steady state conditions in plasma reached: ≤ 5 doses
  accumulation ratio: ≤ 2
CTX-1; 15 mg QD for 14 days
  estimated increase in serum CTX-1 compared with the placebo group: 17.5%
CTX-1; 20 mg QD for 14 days
  estimated increase in serum CTX-1 compared with the placebo group: 32.8%
P1NP
  estimated decrease in serum P1NP compared with the placebo group: 56.3%
osteocalcin; 15 and 20 mg doses
  serum osteocalcin levels: reductions
osteocalcin; lower doses
  serum osteocalcin levels vs placebo: comparable to those in the placebo group
BSAP; 20 mg dose
  serum BSAP levels: reductions
BSAP; lower doses
  serum BSAP levels vs placebo: comparable to those in the placebo group
AXIN2 mRNA [3]; 15 and 20 mg cohorts
  reduction of median AXIN2 mRNA levels: 50%–60%
AXIN2 mRNA [3]; [11]
  AXIN2 mRNA expression vs placebo-treated participants: significantly reduced from baseline
AXIN2 mRNA [4]; 15 and 20 mg cohorts
  reduction of median AXIN2 mRNA levels: 50%–60%
AXIN2 mRNA [4]; [11]
  AXIN2 mRNA expression vs placebo-treated participants: significantly reduced from baseline
Wnt7a
  Serum Wnt7a levels: reduced on study day 16 for all AZD5055 dose levels evaluated
Wnt16
  Serum Wnt16 levels: reduced on study day 16 at the 15 and 20 mg AZD5055 dose levels
[5]
  predicted continuous inhibition of Porcupine across the dosing interval: > 75%
[5]; 3-fold in vitro IC50
  predicted trough AZD5055 concentration: 0.023 µmol/L
Lung collagen deposition
  collagen deposition in the lungs: reduced collagen deposition in the lungs
[6]
  differentiation of alveolar epithelial type II cells into alveolar type I cells: increasing differentiation of alveolar epithelial type II cells into alveolar type I cells

## Cn1c(=O)c2c(ncn2CC(=O)Nc2ccc(-c3ccccc3)nn2)n(C)c1=O [ETC-159]
[7]
  participants reporting dysgeusia: ≤ 50%
[7]; patients with advanced cancer
  circulating CTX-1 levels: increased circulating CTX-1 levels
Bone mineral density
  bone mineral density: caused loss of bone mineral density
tumor
  tumor response: induces tumor regression

## Cc1c(-c2ccnc(C(F)(F)F)c2)ncn1CC(=O)Nc1ccc(-c2cnccn2)cn1 [RXC004]
Tumor cell proliferation
  tumor cell proliferation: inhibits tumor cell proliferation

## Cc1cc(-c2ncc(CC(=O)Nc3ccc(-c4cnccn4)cn3)cc2C)ccn1 [WNT974]
[8]
  participants reporting dysgeusia: ≤ 50%
[8]; various advanced cancers
  participants with reduced tumor size: 74%
Axin2 mRNA [9]
  mean reduction in AXIN2 mRNA levels in skin biopsies: 50%–60%
[10]
  patients who developed fragility fractures: 45%
Bone mineral density
  bone mineral density: caused loss of bone mineral density
Skin fibrosis
  skin fibrosis: prevented progression of skin fibrosis
Heart repair
  heart repair following cardiac injury: promoted heart repair
